From ChEMBL document CHEMBL1148485, “Synthesis and biological evaluation of new selective cytotoxic cyclolignans derived from podophyllotoxin” (J Med Chem, 2004)

What was measured:
HeLa [1] = experiment: Effect on cell cycle evaluated as proportion of cells in G0/G1 phase of the cell cycle at 10E-6 M for 24 hr in HeLa cells; assay type: functional, Homo sapiens
In short: (§1)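 HeLa cells were grown in DMEM with 10% heat-inactivated FCS and 2 mM L-glutamine at 37 °C in 5% CO2. They were exposed to 10^-6 to 10^-8 M for 24, 48 or 72 h. Then (3-5)×10^5 cells were fixed overnight in 70% ethanol at 4 °C, PBS-washed, and given 1 mg/mL RNase A plus 20 µg/mL propidium iodide for 1 h at room temperature. DNA content was read by flow cytometry. Sub-G1 (hypodiploid) % counted as apoptotic. Untreated controls were run in parallel. Representative of three independent experiments.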

HeLa [2] = experiment: Effect on cell cycle evaluated as proportion of cells in G0/G1 phase of the cell cycle at 10E-6 M for 48 hr in HeLa cells; assay type: functional, Homo sapiens; in short: as §1
HeLa [3] = experiment: Effect on cell cycle evaluated as proportion of cells in G0/G1 phase of the cell cycle at 10E-6 M for 72 hr in HeLa cells; assay type: functional, Homo sapiens; in short: as §1
HeLa [4] = experiment: Effect on cell cycle evaluated as proportion of cells in G0/G1 phase of the cell cycle at 10E-7 M for 24 hr in HeLa cells; assay type: functional, Homo sapiens; in short: as §1
HeLa [5] = experiment: Effect on cell cycle evaluated as proportion of cells in G0/G1 phase of the cell cycle at 10E-7 M for 48 hr in HeLa cells; assay type: functional, Homo sapiens; in short: as §1
HeLa [6] = experiment: Effect on cell cycle evaluated as proportion of cells in G0/G1 phase of the cell cycle at 10E-7 M for 72 hr in HeLa cells; assay type: functional, Homo sapiens; in short: as §1
HeLa [7] = experiment: Effect on cell cycle evaluated as proportion of cells in G0/G1 phase of the cell cycle at 10E-8 M for 24 hr in HeLa cells; assay type: functional, Homo sapiens; in short: as §1
HeLa [8] = experiment: Effect on cell cycle evaluated as proportion of cells in G0/G1 phase of the cell cycle at 10E-8 M for 48 hr in HeLa cells; assay type: functional, Homo sapiens; in short: as §1
HeLa [9] = experiment: Effect on cell cycle evaluated as proportion of cells in G0/G1 phase of the cell cycle at 10E-8 M for 72 hr in HeLa cells; assay type: functional, Homo sapiens; in short: as §1
HeLa [10] = experiment: Effect on cell cycle evaluated as proportion of cells in G2/M phase of the cell cycle at 10E-6 M for 48 hr in HeLa cells; assay type: functional, Homo sapiens; in short: as §1
HeLa [11] = experiment: Effect on cell cycle evaluated as proportion of cells in G2/M phase of the cell cycle at 10E-6 M for 72 hr in HeLa cells; assay type: functional, Homo sapiens; in short: as §1
HeLa [12] = experiment: Effect on cell cycle evaluated as proportion of cells in S phase of the cell cycle at 10E-8 M for 24 hr in HeLa cells; assay type: functional, Homo sapiens; in short: as §1
HeLa [13] = experiment: Effect on cell cycle evaluated as proportion of cells in S phase of the cell cycle at 10E-8 M for 48 hr in HeLa cells; assay type: functional, Homo sapiens; in short: as §1
HeLa [14] = experiment: Effect on cell cycle evaluated as proportion of cells in S phase of the cell cycle at 10E-8 M for 72 hr in HeLa cells; assay type: functional, Homo sapiens; in short: as §1
HeLa [15] = experiment: Effect on cell cycle evaluated as proportion of cells in S phase of the cell cycleG2/M at 10E-8 M for 72 hr in HeLa cells; assay type: functional, Homo sapiens; in short: as §1
HeLa [16] = experiment: Effect on cell cycle evaluated as proportion of cells in sub-G1 (apoptic cells) phase of the cell cycle at 10E-6 M for 72 hr in HeLa cells; assay type: functional, Homo sapiens; in short: as §1
HeLa [17] = experiment: Effect on cell cycle evaluated as proportion of cells in sub-G1 (apoptic cells) phase of the cell cycle at 10E-7 M for 72 hr in HeLa cells; assay type: functional, Homo sapiens; in short: as §1
HeLa [18] = experiment: Effect on cell cycle evaluated as proportion of cells in sub-G1 phase (apoptic cells )of the cell cycle at 10E-8 M for 24 hr in HeLa cells; assay type: functional, Homo sapiens; in short: as §1
HeLa [19] = experiment: Effect on cell cycle evaluated as proportion of cells in sub-G1 phase (apoptic cells) of the cell cycle at 10E-6 M for 24 hr in HeLa cells; assay type: functional, Homo sapiens; in short: as §1
HeLa [20] = experiment: Effect on cell cycle evaluated as proportion of cells in sub-G1 phase (apoptic cells) of the cell cycle at 10E-7 M for 24 hr in HeLa cells; assay type: functional, Homo sapiens; in short: as §1
HeLa [21] = experiment: Effect on cell cycle evaluated as proportion of cells in sub-G1 phase (apoptic cells)of the cell cycle at 10E-8 M for 48 hr in HeLa cells; assay type: functional, Homo sapiens; in short: as §1
HeLa [22] = experiment: Effect on cell cycle evaluated as proportion of cells in sub-G1 phase of the cell cycle at 10E-7 M for 48 hr in HeLa cells; assay type: functional, Homo sapiens; in short: as §1
HT-29 = experiment: In vitro cytotoxicity against HT-29 (human colon carcinoma) cell line.; assay type: functional, cell-based; conditions: Homo sapiens, HT-29
HeLa [23] = experiment: Effect on cell cycle evaluated as proportion of cells in G2/M phase of the cell cycle at 10E-7 M for 72 hr in HeLa cells; assay type: functional, Homo sapiens; in short: as §1
HeLa [24] = experiment: Effect on cell cycle evaluated as proportion of cells in G2/M phase of the cell cycle at 10E-8 M for 24 hr in HeLa cells; assay type: functional, Homo sapiens; in short: as §1
HeLa [25] = experiment: Effect on cell cycle evaluated as proportion of cells in G2/M phase of the cell cycle at 10E-8 M for 48 hr in HeLa cells; assay type: functional, Homo sapiens; in short: as §1
HeLa [26] = experiment: Effect on cell cycle evaluated as proportion of cells in S phase of the cell cycle at 10E-6 M for 24 hr in HeLa cells; assay type: functional, Homo sapiens; in short: as §1
HeLa [27] = experiment: Effect on cell cycle evaluated as proportion of cells in S phase of the cell cycle at 10E-6 M for 48 hr in HeLa cells; assay type: functional, Homo sapiens; in short: as §1
HeLa [28] = experiment: Effect on cell cycle evaluated as proportion of cells in S phase of the cell cycle at 10E-6 M for 72 hr in HeLa cells; assay type: functional, Homo sapiens; in short: as §1
HeLa [29] = experiment: Effect on cell cycle evaluated as proportion of cells in S phase of the cell cycle at 10E-7 M for 24 hr in HeLa cells; assay type: functional, Homo sapiens; in short: as §1
HeLa [30] = experiment: Effect on cell cycle evaluated as proportion of cells in S phase of the cell cycle at 10E-7 M for 48 hr in HeLa cells; assay type: functional, Homo sapiens; in short: as §1
HeLa [31] = experiment: Effect on cell cycle evaluated as proportion of cells in S phase of the cell cycle at 10E-7 M for 72 hr in HeLa cells; assay type: functional, Homo sapiens; in short: as §1
HeLa [32] = experiment: Effect on cell cycle evaluated as proportion of cells in G2/M phase of the cell cycle at 10E-7 M for 24 hr in HeLa cells; assay type: functional, Homo sapiens; in short: as §1
HeLa [33] = experiment: Effect on cell cycle evaluated as proportion of cells in G2/M phase of the cell cycle at 10E-7 M for 48 hr in HeLa cells; assay type: functional, Homo sapiens; in short: as §1
HeLa [34] = experiment: Effect on cell cycle evaluated as proportion of cells in sub-G1 phase(apoptic cells) of the cell cycle at 10E-8 M for 72 hr in HeLa cells; assay type: functional, Homo sapiens; in short: as §1
HeLa [35] = experiment: Effect on cell cycle evaluated as proportion of cells in sub-G1 (apoptic cells) phase of the cell cycle at 10E-6 M for 48 hr in HeLa cells; assay type: functional, Homo sapiens; in short: as §1
[36] = Selectivity index is the ratio of IC50 of P-388 cell line to that of HT-29; assay type: functional
HeLa [37] = experiment: Effect on cell cycle evaluated as proportion of cells in G2/M phase of the cell cycle at 10E-6 M for 24 hr in HeLa cells; assay type: functional, Homo sapiens; in short: as §1

Compound: COc1cc([C@@H]2c3cc4c(cc3[C@H](O)[C@H]3COC(=O)[C@H]23)OCO4)cc(OC)c1OC [PODOFILOX]
- Activity (HeLa [1]): 2.2%
- Activity (HeLa [2]): 9.7%
- Activity (HeLa [3]): 7.1%
- Activity (HeLa [4]): 2.2%
- Activity (HeLa [5]): 11%
- Activity (HeLa [6]): 9.2%
- Activity (HeLa [7]): 22.6%
- Activity (HeLa [8]): 16.1%
- Activity (HeLa [9]): 13.9%
- Activity (HeLa [10]): 18%
- Activity (HeLa [11]): 0.2%
- Activity (HeLa [12]): 4.3%
- Activity (HeLa [13]): 9.7%
- Activity (HeLa [14]): 4.1%
- Activity (HeLa [15]): 0.2%
- Activity (HeLa [16]): 89.3%
- Activity (HeLa [17]): 88.1%
- Activity (HeLa [18]): 1.4%
- Activity (HeLa [19]): 1.5%
- Activity (HeLa [20]): 1.6%
- Activity (HeLa [21]): 68.4%
- Activity (HeLa [22]): 59%
- IC50 (HT-29): 24 nM
- Activity (HeLa [23]): 0.2%
- Activity (HeLa [24]): 71.7%
- Activity (HeLa [25]): 5.8%
- Activity (HeLa [26]): 4.2%
- Activity (HeLa [27]): 10%
- Activity (HeLa [28]): 3.4%
- Activity (HeLa [29]): 4.5%
- Activity (HeLa [30]): 10.5%
- Activity (HeLa [31]): 2.5%
- Activity (HeLa [32]): 91.7%
- Activity (HeLa [33]): 19.5%
- Activity (HeLa [34]): 81.8%
- Activity (HeLa [35]): 62.3%
- Selectivity index [36]: 0.5
- Activity (HeLa [37]): 92.1%
